Experimental data: PMC5743405 (International Journal of Oncology, 2017)
Entries after “also recorded” stand apart in the source; their conditions may differ. Where two headings read alike, the source gives them in different places.

Assays:
[1] = system: ADORA3; experiment: PathHunter β-arrestin; type: cell-based; conditions: 6 μM
Outline: (§1)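 β-Arrestin recruitment assay: the enzyme acceptor is fused to β-arrestin and the ED fragment to the GPCR. Recruitment restores β-galactosidase, read by chemiluminescence. % activity = 100% × (test − vehicle)/(max control ligand − vehicle). % inhibition = 100% × (1 − (test − vehicle)/(EC80 control − vehicle)). An agonist hit needs >30% activity and RLU > baseline + 3×SD. An antagonist hit needs >35% inhibition and RLU < EC80 RLU − 3×SD.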

[2] = system: ADRA2C; experiment: PathHunter β-arrestin; type: cell-based; conditions: antagonist mode, 6 μM
Outline: as §1

[3] = system: ADRB1; experiment: PathHunter β-arrestin; type: cell-based; conditions: 6 μM
Outline: as §1

[4] = system: AVPR1A; experiment: PathHunter β-arrestin; type: cell-based; conditions: antagonist mode, 6 μM
Outline: as §1

[5] = system: AVPR1B; experiment: PathHunter β-arrestin; type: cell-based; conditions: antagonist mode, 6 μM
Outline: as §1

[6] = system: C3AR1; experiment: PathHunter β-arrestin; type: cell-based; conditions: antagonist mode, 6 μM
Outline: as §1

[7] = system: CALCR; experiment: PathHunter β-arrestin; type: cell-based; conditions: 6 μM
Outline: as §1

[8] = system: CALCRL-RAMP2; experiment: PathHunter β-arrestin; type: cell-based; conditions: 6 μM
Outline: as §1

[9] = system: CCR4; experiment: PathHunter β-arrestin; type: cell-based; conditions: antagonist mode, 6 μM
Outline: (§2)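 Engineered cells express the receptor fused to one β-galactosidase fragment (ED) and β-arrestin fused to the complementing fragment (EA). Receptor activation recruits β-arrestin, which restores enzyme activity, and this is read by chemiluminescence (RLU). Agonist % activity is 100% × (test − vehicle)/(maximal control ligand − vehicle). Antagonist mode is challenged with an EC80 control agonist, and % inhibition is 100% × (1 − (test − vehicle)/(EC80 − vehicle)). Hits require >30% activity or >35% inhibition, plus a 3×SD RLU margin.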

[10] = system: CHRM1; experiment: PathHunter β-arrestin; type: cell-based; conditions: 6 μM
Outline: as §2

[11] = system: CHRM3; experiment: PathHunter β-arrestin; type: cell-based; conditions: 6 μM
Outline: as §2

[12] = system: DRD1; experiment: PathHunter β-arrestin; type: cell-based; conditions: antagonist mode, 6 μM
Outline: as §2

[13] = system: DRD4; experiment: PathHunter β-arrestin; type: cell-based; conditions: 6 μM
Outline: as §2

[14] = system: EDG4; experiment: PathHunter β-arrestin; type: cell-based; conditions: antagonist mode, 6 μM
Outline: as §2

[15] = system: EDG6; experiment: PathHunter β-arrestin; type: cell-based; conditions: 6 μM
Outline: as §2

[16] = system: F2RL3; experiment: PathHunter β-arrestin; type: cell-based; conditions: 6 μM
Outline: as §2

[17] = system: GPR109B; experiment: PathHunter β-arrestin; type: cell-based; conditions: 6 μM
Outline: (§3)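 Vendor-run (DiscoveRx) PathHunter enzyme fragment complementation. β-Arrestin carries the EA fragment and the receptor carries ED; recruitment restores β-gal activity, read by chemiluminescence (RLU). Agonist % activity = vehicle-subtracted RLU relative to max control ligand (gpcrMAX) or to vehicle (orphanMAX). Antagonist % inhibition = 100% × (1 − vehicle-subtracted sample RLU / vehicle-subtracted EC80 agonist control RLU).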

[18] = system: HTR1A; experiment: PathHunter β-arrestin; type: cell-based; conditions: antagonist mode, 6 μM
Outline: as §3

[19] = system: HTR2C; experiment: PathHunter β-arrestin; type: cell-based; conditions: 6 μM
Outline: as §3

[20] = system: LHCGR; experiment: PathHunter β-arrestin; type: cell-based; conditions: antagonist mode, 6 μM
Outline: as §3

[21] = system: MC5R; experiment: PathHunter β-arrestin; type: cell-based; conditions: 6 μM
Outline: as §3

[22] = system: MCHR1; experiment: PathHunter β-arrestin; type: cell-based; conditions: 6 μM
Outline: as §3

[23] = system: NPBWR1; experiment: PathHunter β-arrestin; type: cell-based; conditions: agonist mode, 6 μM
Outline: as §3

[24] = system: OPRL1; experiment: PathHunter β-arrestin; type: cell-based; conditions: antagonist mode, 6 μM
Outline: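 GPCR-ED fusion and β-arrestin-EA fusion; arrestin recruitment restores β-galactosidase, read by chemiluminescence. Antagonist mode uses EC80 agonist challenge. % inhibition = 100 × (1 − (test − vehicle RLU)/(EC80 control − vehicle RLU)). Hit requires >35% inhibition and mean RLU below EC80 RLU − 3 × EC80 SD.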

[25] = system: PPYR1; experiment: PathHunter β-arrestin; type: cell-based; conditions: antagonist mode, 6 μM
[26] = system: PTGER4; experiment: PathHunter β-arrestin; type: cell-based; conditions: 6 μM
Outline: (§4)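 β-Arrestin recruitment to GPCR read by β-galactosidase fragment complementation and chemiluminescence. Agonist: % = 100 × (test − vehicle)/(max control ligand − vehicle), hit at >30% and RLU > baseline + 3 SD. Antagonist, against EC80 agonist: % inhibition = 100 × (1 − (test − vehicle)/(EC80 − vehicle)), hit at >35% and RLU < EC80 − 3 SD.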

[27] = system: PTGIR; experiment: PathHunter β-arrestin; type: cell-based; conditions: 6 μM
Outline: as §4

[28] = system: TACR2; experiment: PathHunter β-arrestin; type: cell-based; conditions: agonist mode, 6 μM
[29] = system: TACR3; experiment: PathHunter β-arrestin; type: cell-based; conditions: antagonist mode, 6 μM
[30] = system: MUC5B; experiment: TriCEPS ligand-receptor capture; type: binding, human; conditions: 10 μg/ml PRP-1
[31] = system: TLR2; experiment: western blot, JJ012 cells; type: cell-based, human; conditions: vs untreated control, overnight incubation
Outline: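 JJ012 cells seeded at 1×10^6 cells/ml in 6-well clusters and incubated overnight at 37°C, 5% CO2 with or without test compound. Lysed with protease inhibitor (1:100) and centrifuged at 15,000 × g, 4°C. Protein loaded at 20 μg/lane with reducing agent, run on polyacrylamide gel, transferred to PVDF, probed with rabbit anti-TLR primaries and HRP-linked secondaries.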

[32] = system: chondrosarcoma cell growth; conditions: cited from earlier work

Proline rich polypeptide 1 [PRP-1]
% Activity ([1]; agonist mode): 1% | % Inhibition ([1]; antagonist mode): −3% | % Inhibition [2]: −4% | % Activity ([3]; agonist mode): 1% | % Inhibition ([3]; antagonist mode): −5% | % Inhibition [4]: −1% | % Inhibition [5]: −2% | % Inhibition [6]: −2% | % Activity ([7]; agonist mode): 1% | % Inhibition ([7]; antagonist mode): 1% | % Activity ([8]; agonist mode): 1% | % Inhibition ([8]; antagonist mode): −1% | % Inhibition [9]: 2% | % Activity ([10]; agonist mode): 1% | % Inhibition ([10]; antagonist mode): −12% | % Activity ([11]; agonist mode): 2% | % Inhibition ([11]; antagonist mode): −6% | % Inhibition [12]: −5% | % Activity ([13]; agonist mode): 3% | % Inhibition ([13]; antagonist mode): −2% | % Inhibition [14]: 5% | % Activity ([15]; agonist mode): −2% | % Inhibition ([15]; antagonist mode): 4% | % Activity ([16]; agonist mode): −1% | % Inhibition ([16]; antagonist mode): −1% | % Activity ([17]; agonist mode): 1% | % Inhibition ([17]; antagonist mode): −6% | % Inhibition [18]: −5% | % Activity ([19]; agonist mode): 1% | % Inhibition ([19]; antagonist mode): −3% | % Inhibition [20]: −15% | % Activity ([21]; agonist mode): 2% | % Inhibition ([21]; antagonist mode): −5% | % Activity ([22]; agonist mode): 1% | % Inhibition ([22]; antagonist mode): −4% | % Activity [23]: 3% | % Inhibition [24]: −7% | % Inhibition [25]: −4% | % Activity ([26]; agonist mode): 1% | % Inhibition ([26]; antagonist mode): 4% | % Activity ([27]; agonist mode): 1% | % Inhibition ([27]; antagonist mode): −2% | % Activity [28]: 1% | % Inhibition [29]: −1% | binding partner detection [30]: detected MUC5B as binding partner with 10 μg/ml PRP-1 treatment | protein expression [31]: strong upregulation; also recorded: upregulated protein expression of TLR1 and TLR2 in dose-dependent manner | inhibition of chondrosarcoma cell growth ([32]; ref [4],[5]): 80–90% | inhibition of chondrosarcoma cell growth ([32]; ref [4],[6]): > 80%
